Bioassay records from PubChem BioAssay.
The list is not random: actives were taken first. Their share in the collection is about 1.9%.
UCH37 DUB inh = inhibitors of human deubiquitinating enzyme UCH37; purified proteasome/UCH37, Ub-AMC cleavage fluorescence; inhibition, % (no concentration beside the values); hit rate 0.33% among 330,000; AID 588478;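 active = mean inhibition over replicate wells above about 20%, limit read from the data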;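 note: 0% = compound-free wells with enzyme and 100% = wells lacking proteasome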
Target sequence (Q9Y5K5 whole entry, looked up): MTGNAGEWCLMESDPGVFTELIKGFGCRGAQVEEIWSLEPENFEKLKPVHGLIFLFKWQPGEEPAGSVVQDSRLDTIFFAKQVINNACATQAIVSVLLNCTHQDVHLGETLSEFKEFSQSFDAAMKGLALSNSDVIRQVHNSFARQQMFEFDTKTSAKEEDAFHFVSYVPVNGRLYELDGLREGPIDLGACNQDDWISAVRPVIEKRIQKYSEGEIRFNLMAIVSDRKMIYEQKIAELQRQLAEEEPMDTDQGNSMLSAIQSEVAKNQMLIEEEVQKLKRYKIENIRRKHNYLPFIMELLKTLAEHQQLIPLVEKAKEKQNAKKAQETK
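Reagent: Ub-AMC substrate; assay system: Proteasome-associated human UCH37 deubiquitinase; controls: no-proteasome and no-compound wells; read-out: % inhibition of Ub-AMC cleavage fluorescence; timing: 30 min preincubation with enzyme, 25 min cleavage at room temperature; signal: AMC fluorescence from Ub-AMC cleavage, excitation 355 nm, emission 460 nm; buffer or medium: Tris-HCl pH 7.4 plus ovalbumin, ATP-MgCl2, DTT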
aDG glyco act = alpha-DG glycosylation activation; Pro5-aDG cells, alpha-DG glycosylation AlphaScreen (IIH6); 0% Pro5, 100% B10-LARGE cell signal; activation, % at 10 µM; hit rate 0.22% among 360,000;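 active = activation of at least 8% versus controls, or a plate z-score of at least 8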;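 note: Pro5 are CHO cells carrying HIG-tagged alpha-DG that lacks glycosylation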
bovine MsrA act = bovine methionine sulfoxide reductase A activation | purified bovine MsrA, absorbance read-out | activation, % at 10.6 µM | hit rate 0.3% among 360,000 | AID 602163; in the data active = activation above about 7.5%;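 note: 0% = vehicle and 100% = reference activator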
N-glyco inh = blocks N-linked glycosylation in D54 reporter cells | reporter increase, % at 12.5 µM | D54 ERlucT glycosylation luciferase reporter, 24 h; percent of 100 nM tunicamycin response | AID 588692 | hit rate 0.23% among 360,000;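 active = mean luciferase reporter signal, scaled so untreated is 0 and the glycosylation-blocking control 100, at or above a set limit in every replicate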;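 note: luciferase carries N-glycosylation sites so blocking glycosylation raises the light; 0% = median of neutral control wells and 100% = median of 100 nM tunicamycin wells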
Vif imaging = inhibitors of HIV Vif. HEK293T cells, Vif self-association by quenched fluorescence, imaging, 24 h. AID 602346. hit rate 0.35% among 340,000. inhibition, % at 7.49 µM; in the data active = inhibition above about 50%, passing the limit was not always enough
MsrA inh = inhibitors of bovine MsrA. purified bovine MsrA, absorbance read-out. inhibition, % at 15.5 µM. hit rate 0.75% among 360,000; in the data active = inhibition above about 4.5%;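 note: 0% = vehicle wells with enzyme and 100% = reference inhibitor wells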
UCH37 confirm = confirmation of human UCH37 deubiquitinating enzyme inhibitors. AID 624100. Proteasome-bound UCH37, Ub-AMC cleavage fluorescence. inhibition, % at 20 µM. shares compounds with UCH37 DUB inh. hit rate 27% among 480;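 active = average inhibition over replicates above about 50%, so the earlier screening hit is confirmed, limit read from the data; inactive = the rest, counted as false positives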;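 note: based on cleavage rate fitted by regression over a 30 min kinetic read; 0% = proteasome plus Ub-AMC and 100% = Ub-AMC without proteasome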
* = called active by the depositor; i = inactive; nt = no result given.

SMILES | UCH37 DUB inh | aDG glyco act | bovine MsrA act | N-glyco inh | Vif imaging | MsrA inh | UCH37 confirm
CCOc1ccc(NC(=O)Cn2c(=O)oc3cc(Cl)ccc32)cc1 | -1 | 0 | -6 | 0 | -8 | 0 | nt
CCOc1cccc(C=NNC(=S)Nc2ccccc2[N+](=O)[O-])c1O | 49* | nt | nt | nt | nt | nt | 14
O=C1C(Cl)=C(NCCc2ccccc2)C(=O)c2ccccc21 | 76* | 0 | 1 | 2 | 35 | 0 | 87*
O=C1C(C2=C(O)c3ccccc3C2=O)=Nc2ccccc21 | 85* | 0 | -4 | 6 | i | 0 | 103*
CCN(CC)CCCNC1=C(Cl)C(=O)c2ccccc2C1=O | 27* | 9.2* | -1 | -22 | -4 | 1 | 39
Cc1ccccc1C(=O)Nc1ccc(C(=O)N/N=C/c2ccncc2)cc1 | nt | 0 | -6 | 1 | -1 | -1 | nt
COc1ccc(Cc2nnc(NC(=O)Nc3ccccc3F)s2)cc1 | 0 | 0 | -3 | 0 | 7 | -2 | nt
O=C(NN=Cc1cn(-c2ccccc2)nc1-c1ccccc1)c1ccc(Br)o1 | -5 | nt | nt | nt | nt | nt | nt
CCc1ccc(N2CC(C(=O)NN=Cc3ccccc3)CC2=O)cc1 (stereo unspecified) | 4 | nt | nt | nt | nt | nt | nt
CC(C)Oc1ccc(C(=O)N/N=C/c2ccc(-c3ccc(S(=O)(=O)Nc4ncccn4)cc3)o2)cc1 | nt | 0 | -3 | 0 | 2 | 5 | nt
COc1ccc(CNC(=O)c2cccc3c(-c4ccc(F)c(F)c4)coc23)cc1OC | nt | 5 | -2 | 2 | -39 | nt | nt
CC1(C)Cc2ccccc2C(c2cc3ccccc3oc2=O)=N1 | 36* | 0 | 1 | 3 | nt | 1 | -4
COc1ccc(C(=O)NN=C(C)CC(=O)Nc2ccc3ccccc3c2)c(OC)c1 | 1 | nt | nt | nt | nt | nt | nt
CCN1/C(=C/C=C/c2oc3ccc(-c4ccccc4)cc3[n+]2CC)Oc2ccc(-c3ccccc3)cc21 | 35* | 0 | -2 | -9 | 147* | 1 | 76*
CC(=NNC(=O)CN1CCN(S(=O)(=O)c2ccc(Br)cc2)CC1)c1cccnc1 | 2 | nt | nt | nt | nt | nt | nt
Cn1cnc([N+](=O)[O-])c1Nc1ccc(O)cc1 | 52* | 0 | -2 | 3 | 7 | 0 | 0
c1ccc2c(c1)CCN(c1nc3ccccc3n3cnnc13)C2 | -3 | 0 | -5 | 0 | -6 | 1 | nt
O=C(Nc1ccc(NC(=S)NC(=O)c2ccco2)cc1)c1ccccc1 | 3 | 0 | -4 | -3 | 13 | 1 | nt
CCOC(=O)c1nn(-c2ccc(F)cc2)c(=O)c2c(N)scc12 | 3 | 0 | -1 | 1 | -6 | 2 | nt
CC1CN(C)C(C)CC1=NOc1ccc([N+](=O)[O-])cc1 (stereo unspecified) | 4 | nt | nt | nt | nt | nt | nt
O=S1(=O)N=C(N2CCc3ccccc3C2)c2ccccc21 | -3 | 1 | -2 | 2 | 0 | -1 | nt
O=C(CN1C(=O)CSc2ccccc21)NN=Cc1ccco1 | 2 | nt | nt | nt | nt | nt | nt
O=C(/C=C/c1ccccc1)N/C(=C/c1ccccc1)C(=O)N1CCOCC1 | 45* | 0 | -8 | -3 | 0 | 1 | 4
CCCCc1nc(SCC(=O)N2CCCCC2)c2c(=O)n(C)c(=O)n(C)c2n1 | 1 | 0 | 0 | -1 | -3 | -1 | nt
CCSC1=C(C#N)C2(CCCC2)C(C#N)=C(N)N1 | 43* | 0 | -9 | 1 | -3 | 0 | 13
SMILES | UCH37 DUB inh | aDG glyco act | bovine MsrA act | N-glyco inh | Vif imaging | MsrA inh | UCH37 confirm
O=c1[nH]c(=S)[nH]c2c1C(c1ccc(Br)cc1)c1c([nH]c(=S)[nH]c1=O)O2 | 27* | 0 | -5 | 1 | 4 | 0 | 38
O=C1C(Nc2ccccc2)=CC(=NS(=O)(=O)c2cccs2)c2ccccc21 | 78* | nt | nt | nt | nt | nt | 34
Cc1cccc(NN=C(C(N)=O)C2=NC(C)(C)Cc3ccccc32)c1 | 6 | nt | nt | nt | nt | nt | nt
COc1ccccc1C1/C(=C(\O)c2ccc3c(c2)OCCO3)C(=O)C(=O)N1CCCn1ccnc1 (stereo unspecified) | 42* | 0 | -1 | 4 | -5 | 3 | 33
CC(=O)Nc1nc(SCC(=O)NCc2ccc(F)cc2)[nH]c(=O)c1NC(=O)c1cccs1 | 43* | 1 | -9 | 3 | -3 | -1 | 9
CCOC(=O)c1c(N=CC2C(=O)CC(C)(C)CC2=O)sc2c1CCCC2 | -2 | nt | nt | nt | nt | nt | nt
CC1(C)C2CC=C(C=NNC(=S)Nc3cccnc3)C1C2 (stereo unspecified) | 3 | nt | nt | nt | nt | nt | nt
C[C@H]1COC2=C1C(=O)C(=O)c1c2ccc2c1CCCC2(C)C | 41* | 1 | -11 | 4 | 7 | nt | 75*
CSc1ccc(C=NNC(=O)c2ccc(C)c(C)c2)cc1 | -20 | nt | nt | nt | nt | nt | nt
COC(=O)c1ccc(NC(=O)CSc2nnc(COc3ccc4c(c3)CCCC4)o2)cc1 | 1 | 0 | -5 | 1 | 9 | 0 | nt
CCn1cc(C=NNS(=O)(=O)c2ccc(C)cc2)c(C)n1 | -2 | nt | nt | nt | nt | nt | nt
Cc1ccc(Nc2nc(N)nc(CN3CCN(Cc4ccc5c(c4)OCO5)CC3)n2)cc1Cl | 5 | 2 | -1 | 1 | -14 | 0 | nt
O=C(CN(c1ccccc1Cl)S(=O)(=O)c1ccccc1)NN=Cc1ccccc1C(=O)O | 0 | nt | nt | nt | nt | nt | nt
O=C(O)c1ccc(NC2=CC(=NS(=O)(=O)c3ccccc3)c3ccccc3C2=O)cc1 | 95* | nt | nt | nt | nt | nt | 98*
O=S(=O)(NCCC1=CCCCC1)c1cccc(S(=O)(=O)N2CCOCC2)c1 | 58* | 0 | -11 | -4 | -13 | 0 | 59*
O=C1CCCC2=C1C(c1ccc3c(c1)OCO3)c1c([nH]n(-c3ccccc3)c1=O)N2 (stereo unspecified) | 32* | 0 | -10 | 2 | -11 | 3 | 33
O=C(NN=Cc1ccc([N+](=O)[O-])o1)c1cc(-c2cccc(Br)c2)nc2ccccc12 | 4 | nt | nt | nt | nt | nt | nt
O=C1C2C3C=CC(C3)C2C(=O)N1N=Cc1cn(Cc2ccc(F)cc2)c2ccccc12 (stereo unspecified) | 2 | nt | nt | nt | nt | nt | nt
O=C(NC(C(=O)NN=Cc1cccc2ccccc12)c1n[nH]c(=O)c2ccccc12)c1ccccc1 (stereo unspecified) | 5 | nt | nt | nt | nt | nt | nt
CCOc1ccc(/C=C2/SC(=S)N(C(C(=O)O)c3ccccc3)C2=O)cc1OCC (stereo unspecified) | 51* | 0 | -4 | 0 | 12 | 0 | 12
CN1CCN(CCC(=O)NN=Cc2ccccn2)CC1 | 2 | nt | nt | nt | nt | nt | nt
O=C(c1cccs1)N1CCN(S(=O)(=O)N2CCOCC2)CC1 | 36* | 0 | 1 | 0 | 10 | -1 | 24
C(=Nn1cnnc1)c1cccs1 | 6 | nt | nt | nt | nt | nt | nt
O=C(CCCOc1ccc(Cl)cc1Cl)NN=CC1CCCCC1 | -2 | nt | nt | nt | nt | nt | nt
COc1ccc(C=NNC(=O)CON=C(C)c2cccs2)cc1 | 0 | nt | nt | nt | nt | nt | nt
COc1ccc([C@H]2CC(=O)C=C(c3ccc(-c4ccccc4)c(F)c3)C2)cc1OC | 41* | 0 | -2 | -1 | -1 | 1 | 7
